Here are results for 5 compounds from article PMC11187553 (RSC Medicinal Chemistry, 2024).

For data set [1], the system named is reactive oxygen species (ROS) in SH-SY5Y cells. Nature of the data set: ROS determination with DCFDA probe in SH-SY5Y cells. The class given is cell-based, human. Particulars: for protective effect against TBH-induced oxidative stress: 2 μM 24 h pre-treatment, 100 μM tert-butyl hydroperoxide 30 min; for effect on endogenous ROS (oxidative stress) vs control: 2 μM, 24 h, DCFDA. In outline: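 SH-SY5Y cells (1 × 10^4/well) were left 24 h to adhere, then given vehicle or 2 μM test compound for 24 h. After washing, cells were loaded with 10 μM DCFDA in DMEM for 30 min. Oxidative stress was then induced with 100 μM tert-butyl hydroperoxide in PBS for 30 min. Fluorescence (485/535 nm) was normalised to Lowry protein; experiments were done in triplicate.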

Data set [2] relates to neural progenitor cells (neurospheres). Put plainly: Neurospheres proliferation. The class given is cell-based, Mus musculus. Particulars: 7 DIV. In outline:
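NPCs from the subventricular zone of 8-month-old male C57BL/6N mice were Accutase-dissociated and plated as single cells (5 × 10^3/well) in suspension. Medium was DMEM-F12 with glutamine, insulin, 20 ng ml−1 EGF, 20 ng ml−1 FGF2, N2 and B27. Test compound (2.5–50 μM) or DMSO was present for 7 DIV. Brightfield live-cell images were taken daily; only aggregates over 400 μm2 were analysed.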

Another data set concerns HepG2 cells. Put plainly: Cytotoxicity in human hepatoma cell line HepG2. The class given is cell-based. Particulars: 24 h incubation at 1-100 μM, MTT. In outline: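 HepG2 cells were grown in MEM with 10% FBS, penicillin and streptomycin, then seeded at 1.5 × 10^4 cells/well. After 24 h they received test compound ([…]) in complete medium or vehicle for 24 h. MTT (0.2 mg mL−1 in PBS) was added for 2 h at 37 °C, formazan was dissolved in DMSO, and A570 was read. Results are % live cells versus vehicle, mean ± SD, n = 4.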

The test system of data set [3] is SH-SY5Y cells. Put plainly: Protection of SH-SY5Y cells from H2O2 cytotoxicity. The data set is classed as cell-based, human. The conditions noted are these: pre-treatment at all concentrations (1-50 μM), 24 h.
For data set [4], the system named is neural progenitor cells (neurospheres). Put plainly: Neurospheres differentiation analysis. The data set is classed as cell-based, Mus musculus. Particulars: 2.5 and 5 μM, 7 DIV. In outline:
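Neurospheres came from subventricular-zone NPCs of 8-month-old male C57BL/6N mice. Thirty spheres were plated on Matrigel-coated coverslips in complete DMEM F-12 with test compound or DMSO for 7 DIV. Cells were fixed in 4% PFA, permeabilised with Triton, blocked in goat serum, and stained overnight at 4 °C for DCX, GFAP, Olig2 and Nestin. Confocal z-stacks gave marker intensity/DAPI intensity; mean ± SD of 3 fields per condition.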

Data set [5] relates to SH-SY5Y cells. Nature of the data set: Cytotoxic effects in SH-SY5Y cells. The data set is classed as cell-based, human. The conditions noted are these: for cytotoxicity (in words): 0.1-100 μM, 24, 48 or 72 h.
For a further data set, the target named is T1, HDAC6 (Homo sapiens, UniProt Q9UBN7).
T1 sequence (Q9UBN7 1-1215): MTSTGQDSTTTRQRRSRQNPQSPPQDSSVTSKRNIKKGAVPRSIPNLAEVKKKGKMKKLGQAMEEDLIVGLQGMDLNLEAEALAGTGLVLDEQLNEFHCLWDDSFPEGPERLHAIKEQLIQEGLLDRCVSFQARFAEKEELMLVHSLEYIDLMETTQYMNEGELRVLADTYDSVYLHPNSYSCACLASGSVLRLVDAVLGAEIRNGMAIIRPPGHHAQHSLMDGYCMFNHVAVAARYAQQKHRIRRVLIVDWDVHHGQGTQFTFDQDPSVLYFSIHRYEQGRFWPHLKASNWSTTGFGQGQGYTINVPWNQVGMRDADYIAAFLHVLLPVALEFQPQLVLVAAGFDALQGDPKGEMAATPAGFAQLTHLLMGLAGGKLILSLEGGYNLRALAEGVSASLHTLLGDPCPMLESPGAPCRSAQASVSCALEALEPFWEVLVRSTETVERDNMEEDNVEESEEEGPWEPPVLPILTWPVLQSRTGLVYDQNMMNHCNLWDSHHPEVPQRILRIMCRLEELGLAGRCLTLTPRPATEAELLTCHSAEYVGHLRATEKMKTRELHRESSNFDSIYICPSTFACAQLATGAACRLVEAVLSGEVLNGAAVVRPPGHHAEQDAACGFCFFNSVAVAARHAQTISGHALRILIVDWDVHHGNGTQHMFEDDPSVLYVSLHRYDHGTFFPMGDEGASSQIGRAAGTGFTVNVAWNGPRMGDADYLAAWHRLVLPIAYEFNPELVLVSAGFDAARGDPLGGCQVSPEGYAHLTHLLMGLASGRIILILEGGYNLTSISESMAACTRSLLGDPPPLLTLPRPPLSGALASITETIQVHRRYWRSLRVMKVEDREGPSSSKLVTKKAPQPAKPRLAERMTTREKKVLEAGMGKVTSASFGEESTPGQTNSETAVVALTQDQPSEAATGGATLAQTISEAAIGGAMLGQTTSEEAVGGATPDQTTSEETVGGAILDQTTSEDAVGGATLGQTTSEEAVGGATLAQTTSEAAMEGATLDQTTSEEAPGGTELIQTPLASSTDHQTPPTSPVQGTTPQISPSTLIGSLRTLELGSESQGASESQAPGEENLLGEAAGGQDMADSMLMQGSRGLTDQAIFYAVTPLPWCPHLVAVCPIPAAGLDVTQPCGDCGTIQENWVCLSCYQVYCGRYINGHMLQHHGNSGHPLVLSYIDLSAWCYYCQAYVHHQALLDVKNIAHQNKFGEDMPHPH
Nature of the data set: HDAC inhibition in vitro assay. The data set is classed as biochemical. The conditions noted are these: from IC50 values of Table 2.

In data set [6] the test system is SH-SY5Y cells. Put plainly: SH-SY5Y viability after sulforaphane. The class given is cell-based, human. The conditions noted are these: data not shown.
The subject of data set [7] is SH-SY5Y cells. Put plainly: SH-SY5Y viability after NAC pre-treatment and compound 6. Particulars: NAC 2 mM 1 h, then compound 10 μM 24 h. The class given is cell-based, human.
Data set [8] relates to histones H2/H3 lysine acetylation. Nature of the data set: Western blot of lysine acetylation of histones H2/H3 in SH-SY5Y cells. The data set is classed as cell-based, human. The conditions noted are these: 5 μM, 6 h. In outline: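 SH-SY5Y cells were seeded at 20 × 10^4 cells/cm2 and grown 48 h, then given 5 μM test compound or vehicle for 6 h. Cells were washed in 10 mM sodium butyrate/PBS, nuclei isolated, and histones acid-extracted (0.4 N H2SO4, 4 °C, 1 h) and precipitated in acetone. Samples ran on 15% gels and were blotted to nitrocellulose with anti-acetyl-lysine antibody. Densitometry was normalised to H1.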
(A western blot detects proteins with antibodies after separation by electrophoresis.)

Data set [9] deals with SH-SY5Y cells. Nature of the data set: Analysis of cell cycle in SH-SY5Y cells. The class given is cell-based, human. The conditions noted are these: 72 h. In outline: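 SH-SY5Y cells were grown in DMEM with 10% FBS and antibiotics at 37 °C in 5% CO2. After 72 h with test compound, cells were collected, fixed in 70% ice-cold ethanol and stained with a propidium iodide cell-cycle reagent for 30 min in the dark at room temperature. Cell-cycle distribution was read by flow cytometry.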

Usually IC50 stands for the midpoint of a concentration-inhibition curve.

“Also recorded” adds a separate entry of the source.

As to `CC1=C(NCCCCNC(=O)CS)C(=O)c2ccccc2C1=O` [Compound 8, 2-Mercapto-N-(4-((3-methyl-1,4-dioxo-1,4-dihydronaphthalen-2-yl)amino)butyl)acetamide], in data set [1], the “protective effect against TBH-induced oxidative stress” value is reported as “did not show any protective effect” and the “effect on endogenous ROS (oxidative stress) vs control” value is given as “only a tendency to increase ROS production”. For the same compound, in data set [2] (2.5 and 5 μM), the “neurospheres number per well vs DMSO control” value is “significantly increased” and the “neurospheres size vs DMSO control” value is on record as “without affecting”. Besides, the toxicity to neurospheres result in [2] (higher concentrations 25, 50 μM) is “toxic”. The “toxicity in HepG2 cells (in words)” value in the data set with HepG2 cells is “no significant toxicity up to 10 μM”. In addition, the “rescue of SH-SY5Y cell viability from H2O2” value in the data set with SH-SY5Y cells [3] is “did not rescue”. In data set [4], the “DCX+ cells (immature neurons marker) vs DMSO control” value was “significantly increased”, the “GFAP expression (astrocytes marker) vs DMSO control” value is “without affecting”, the “Nestin+ cells (NPCs marker) vs DMSO control” value is “decreased” and the “Olig2 expression (OPCs marker) vs DMSO control” value is given as “without affecting”. The “cytotoxicity (in words)” value in the data set on SH-SY5Y cells [5] was “nontoxic up to the concentration of 100 μM; also recorded: lowest cytotoxicity”. For the same compound, at HDAC6, the “selectivity between HDAC2 and HDAC6 isoforms” value is “no selectivity”. Besides, the “protective activity in H2O2-stressed cells after sulforaphane treatment” value in the data set with SH-SY5Y cells [6] (SFN (NQO1 inducer)) is “no increase in the protective activity”.
Consider `Nc1ccccc1NC(=O)c1ccc(CNC2=CC(=O)c3ccccc3C2=O)cc1` [Compound 5, N-(2-Aminophenyl)-4-(((1,4-dioxo-1,4-dihydronaphthalen-2-yl)amino)methyl)benzamide], for which the “cytotoxicity (in words)” value in the data set on SH-SY5Y cells [5] is listed as “comparable to that of vorinostat”.
For the compound `CC1=C(NCc2ccc(C(=O)Nc3ccccc3N)cc2)C(=O)c2ccccc2C1=O` [Compound 6, N-(2-Aminophenyl)-4-(((3-methyl-1,4-dioxo-1,4-dihydronaphthalen-2-yl)amino)methyl)benzamide], in [1], the “protective effect against TBH-induced oxidative stress” value is on record as “did not show any protective effect” and the “effect on endogenous ROS (oxidative stress) vs control” value is given as “significant induction of oxidative stress”. Further, the “mitigation of cytotoxic effect by NAC pre-treatment” value in the data set with SH-SY5Y cells [7] is on record as “not mitigated”. For the same compound, in data set [8], the “acetylation of histone H2/H3 lysines” value is “massive hyperacetylation”. Further, in the data set with SH-SY5Y cells [9], the “cell-cycle block in G0/G1, S or G2/M (cytostatic effect)” value was “no cell-cycle block”. Besides, the “change of toxic activity in cells pretreated with sulforaphane” value in the data set with SH-SY5Y cells [6] (SFN pre-treatment) is recorded as “did not observe any change in the toxic activity”.
Regarding `CC1=C(NCCCCCC(=O)NO)C(=O)c2ccccc2C1=O` [Compound 2, N-Hydroxy-6-((3-methyl-1,4-dioxo-1,4-dihydronaphthalen-2-yl)amino)hexanamide], in the data set with SH-SY5Y cells [5] (Homo sapiens, 24 h, read-out: IC50 (μM) ± SEM 24 h), the IC50 was above 100 µM.
Take `O=C(CS)NCCCCNC1=CC(=O)c2ccccc2C1=O` [Compound 7, N-(4-((1,4-Dioxo-1,4-dihydronaphthalen-2-yl)amino)butyl)-2-mercaptoacetamide]: the “cytotoxicity (in words)” value in the data set with SH-SY5Y cells [5] is recorded as “lowest cytotoxicity”.
